A short description of assay [1]: Reduction in EED protein expression in human Toledo cells at 2 to 8 uM after 72 hrs by Western blot analysis. It counts as functional, cell-based. Summed up: (§1)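 DB (mutant EZH2) or Toledo (wild-type EZH2) DLBCL cells treated with compound for 72 h; lysed in RIPA buffer; 30 μg total protein resolved by SDS-PAGE, blotted to PVDF, probed for EZH2, EED, SUZ12 or H3K27me3 with HRP secondary and chemiluminescent detection; total histone H3 as loading control; 10 μM EPZ005687 as reference inhibitor.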
Background: A western blot detects proteins with antibodies after separation by electrophoresis.

Assay [2] is described as follows: Reduction in EZH2 protein expression in human Toledo cells at 2 to 8 uM after 72 hrs by Western blot analysis. Format: functional, cell-based. Summed up: as §1
Assay [3] in a line: Reduction in SUZ12 protein expression in human Toledo cells at 2 to 8 uM after 72 hrs by Western blot analysis. It counts as functional, cell-based. Summed up:
as §1

For assay [4], the system named is DB. Put plainly: Reduction in EED protein expression in human DB cells at 7.5 to 30 uM after 72 hrs by Western blot analysis. Format: functional, cell-based. Summed up:
as §1

The test system of assay [5] is DB. The assay can be described thus: Reduction in EZH2 protein expression in human DB cells at 7.5 to 30 uM after 72 hrs by Western blot analysis. Format: functional, cell-based. A digest of the protocol: as §1
Assay [6] concerns DB. Put plainly: Reduction in SUZ12 protein expression in human DB cells at 7.5 to 30 uM after 72 hrs by Western blot analysis. It counts as functional, cell-based. A digest of the protocol:
as §1

Assay [7] is described as follows: Reduction in EED protein expression in human Toledo cells at 10 uM after 72 hrs by Western blot analysis. Format: functional, cell-based. A digest of the protocol:
as §1

The nature of assay [8]: Reduction in EZH2 protein expression in human Toledo cells at 10 uM after 72 hrs by Western blot analysis. Format: functional, cell-based. Summed up:
as §1

The nature of assay [9]: Reduction in SUZ12 protein expression in human Toledo cells at 10 uM after 72 hrs by Western blot analysis. Format: functional, cell-based. Summed up:
as §1

The subject of assay [10] is DB. Put plainly: Reduction in EED protein expression in human DB cells at 10 uM after 72 hrs by Western blot analysis. It counts as functional, cell-based. A digest of the protocol: as §1
Assay [11] concerns DB. Put plainly: Reduction in EZH2 protein expression in human DB cells at 10 uM after 72 hrs by Western blot analysis. It counts as functional, cell-based. A digest of the protocol: as §1
Assay [12] relates to DB. The assay can be described thus: Reduction in SUZ12 protein expression in human DB cells at 10 uM after 72 hrs by Western blot analysis. It counts as functional, cell-based. Summed up:
as §1

Assay [13] can be described thus: Reduction in EZH2 protein expression in human Toledo cells after 72 hrs by Western blot analysis. Format: functional, cell-based. A digest of the protocol:
as §1

Assay [14] in a line: Reduction in EED protein expression in human Toledo cells after 72 hrs by Western blot analysis. Format: functional, cell-based. Summed up:
as §1

Assay [15] is described as follows: Reduction in SUZ12 protein expression in human Toledo cells after 72 hrs by Western blot analysis. Format: functional, cell-based. A digest of the protocol:
as §1

Assay [16] deals with DB. The assay can be described thus: Reduction in EZH2 protein expression in human DB cells after 72 hrs by Western blot analysis. Format: functional, cell-based. A digest of the protocol: as §1
Assay [17] has as its system DB. Put plainly: Reduction in EED protein expression in human DB cells after 72 hrs by Western blot analysis. It counts as functional, cell-based. Summed up:
as §1

The test system of assay [18] is DB. Put plainly: Reduction in SUZ12 protein expression in human DB cells after 72 hrs by Western blot analysis. It counts as functional, cell-based. Summed up: as §1
Assay [19] deals with DB. Put plainly: Antiproliferative activity against human DB cells after 7 days by CCK-8 assay. It counts as functional, cell-based. Summed up:
(§2)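 DLBCL lines from ATCC grown in RPMI 1640 with 10% FBS and Pen/Strep; 1−2 × 10^4 cells per well seeded in serum-containing medium with compound, triplicate cultures; 7 days incubation; viability by CCK-8 absorbance at 450 nm (600 nm reference), expressed as percentage of absorbance relative to control cells.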
For orientation: Formazan colour is commonly taken as a measure of viable cells.

Assay [20] relates to SU-DHL-6. Put plainly: Antiproliferative activity against human SU-DHL6 cells after 7 days by CCK-8 assay. Format: functional, cell-based. Summed up:
as §2

The test system of assay [21] is SUD4. The assay can be described thus: Antiproliferative activity against human SU-DHL4 cells after 7 days by CCK-8 assay. It counts as functional, cell-based. A digest of the protocol: as §2
Assay [22] concerns Pfeiffer. Put plainly: Antiproliferative activity against human Pfeiffer cells after 7 days by CCK-8 assay. It counts as functional, cell-based. Summed up: as §2
Assay [23] has as its system Toledo. Put plainly: Antiproliferative activity against human Toledo cells after 7 days by CCK-8 assay. It counts as functional, cell-based. A digest of the protocol:
as §2

Assay [24] relates to SU-DHL-6. The assay can be described thus: Antiproliferative activity against human SU-DHL6 cells at 5 uM after 7 days by CCK-8 assay in presence of 5 uM EPZ005687. It counts as functional, cell-based.
The subject of assay [25] is SUD4. The assay can be described thus: Antiproliferative activity against human SU-DHL4 cells at 5 uM after 7 days by CCK-8 assay in presence of 5 uM EPZ005687. It counts as functional, cell-based.
Assay [26] deals with Pfeiffer. Put plainly: Antiproliferative activity against human Pfeiffer cells at 5 uM after 7 days by CCK-8 assay in presence of 5 uM EPZ005687. It counts as functional, cell-based.
Assay [27] deals with DB. The assay can be described thus: Antiproliferative activity against shRNA-treated human DB cells at 2.5 to 15 uM after 3 days by Alamar blue assay. Format: functional, cell-based. A digest of the protocol:
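DB cells transduced with lentiviral pSICOR shRNA (mock, shEED or shEZH2); 5000 cells per well in serum-containing medium with compound, triplicate cultures; 3 days incubation; alamar blue added, plates incubated at 37 °C and read at 560 nm.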
On the technique in general: Alamar Blue is a resazurin reagent that responds to reducing activity.

For assay [28], the target named is Polycomb protein EED (Homo sapiens) (UniProt O75530).
Polycomb protein EED (Homo sapiens), sequence (O75530 2-441 limits assumed): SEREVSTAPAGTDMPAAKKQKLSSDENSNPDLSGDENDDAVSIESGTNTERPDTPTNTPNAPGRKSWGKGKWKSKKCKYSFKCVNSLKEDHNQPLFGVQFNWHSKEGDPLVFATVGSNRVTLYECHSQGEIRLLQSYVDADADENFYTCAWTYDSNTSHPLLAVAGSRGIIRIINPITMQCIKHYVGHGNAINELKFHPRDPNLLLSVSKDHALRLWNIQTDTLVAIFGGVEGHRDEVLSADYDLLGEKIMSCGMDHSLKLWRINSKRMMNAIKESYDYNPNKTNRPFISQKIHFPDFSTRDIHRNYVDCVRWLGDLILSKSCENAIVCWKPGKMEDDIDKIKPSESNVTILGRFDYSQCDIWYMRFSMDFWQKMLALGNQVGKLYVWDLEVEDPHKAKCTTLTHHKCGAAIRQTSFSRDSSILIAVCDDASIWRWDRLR
For assay [29] the target is unchanged. The source holds these as a separate data set.
Assay [30] has the same target. The source holds these as a separate data set.
Assay [31] shares this target. This is another data set of the same source.
The target is the same in assay [32]. This is another data set of the same source.
Assay [33] has as its system Polycomb protein EED (Homo sapiens), O75530 [V112E]. Conditions: 200 uM.
Assay [34] relates to Polycomb protein EED (Homo sapiens), O75530 [L123E]. Conditions: 200 uM.
Polycomb protein EED (Homo sapiens), O75530 [L123E], sequence (O75530 whole entry L123E): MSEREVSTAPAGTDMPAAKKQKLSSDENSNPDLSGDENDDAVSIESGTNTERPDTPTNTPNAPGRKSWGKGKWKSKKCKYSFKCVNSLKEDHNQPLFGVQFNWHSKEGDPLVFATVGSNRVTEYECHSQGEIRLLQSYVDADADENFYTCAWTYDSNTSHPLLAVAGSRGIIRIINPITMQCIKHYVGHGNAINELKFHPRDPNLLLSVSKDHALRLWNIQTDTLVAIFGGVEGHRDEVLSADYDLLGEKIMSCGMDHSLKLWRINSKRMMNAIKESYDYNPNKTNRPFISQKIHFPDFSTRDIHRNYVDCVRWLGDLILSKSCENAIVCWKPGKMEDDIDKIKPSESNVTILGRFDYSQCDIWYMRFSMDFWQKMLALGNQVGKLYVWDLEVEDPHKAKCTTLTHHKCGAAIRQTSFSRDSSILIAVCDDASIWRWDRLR
The test system of assay [35] is Polycomb protein EED (Homo sapiens), O75530 [L246E]. Particulars: 200 uM.
Polycomb protein EED (Homo sapiens), O75530 [L246E], sequence (O75530 whole entry L246E): as the sequence (O75530 whole entry L123E) above, with E123L, L246E counted along it
Assay [36] has as its system Polycomb protein EED (Homo sapiens), O75530 [L315D]. Particulars: 200 uM.
Assay [37] deals with Polycomb protein EED (Homo sapiens), O75530 [L353A]. Particulars: 200 uM.
Polycomb protein EED (Homo sapiens), O75530 [L353A], sequence (O75530 whole entry L353A): as the sequence (O75530 whole entry L123E) above, with E123L, L353A counted along it
In assay [38] the test system is Polycomb protein EED (Homo sapiens), O75530 [F356Y]. Conditions: 200 uM.
Polycomb protein EED (Homo sapiens), O75530 [F356Y], sequence (O75530 whole entry F356Y): as the sequence (O75530 whole entry L123E) above, with E123L, F356Y counted along it
The subject of assay [39] is Toledo. The assay can be described thus: Antiproliferative activity against human Toledo cells by flow cytometry.
The subject of assay [40] is SU-DHL-6. The assay can be described thus: Antiproliferative activity against human SU-DHL6 cells after 7 days by CCK8 assay.
Assay [41] deals with SUD4. Put plainly: Antiproliferative activity against human SU-DHL4 cells after 7 days by CCK8 assay.
In assay [42] the test system is Pfeiffer. Put plainly: Antiproliferative activity against human Pfeiffer cells after 7 days by CCK8 assay.
The subject of assay [43] is DB. The assay can be described thus: Antiproliferative activity against human DB cells after 72 h by flow cytometry in presence of EPZ005687.
The test system of assay [44] is DB. Put plainly: Antiproliferative activity against human DB cells at 5 uM after 72 hrs by flow cytometry in presence of 5 uM EPZ005687.
Assay [45] has as its system Toledo. Put plainly: Antiproliferative activity against human Toledo cells at 5 uM after 72 hrs by flow cytometry in presence of 5 uM EPZ005687.

Calls of active or inactive are those of the source. The rule behind the calls is not given here.

Polycomb protein EED (Homo sapiens), O75530 [V112E], sequence (O75530 whole entry V112E): as the sequence (O75530 whole entry L123E) above, with V112E, E123L counted along it
Polycomb protein EED (Homo sapiens), O75530 [L315D], sequence (O75530 whole entry L315D): as the sequence (O75530 whole entry L123E) above, with E123L, L315D counted along it

For `COc1cccc2c1C(=O)c1c(O)c3c(c(O)c1C2=O)C[C@@](O)(C(=O)CO)C[C@@H]3O[C@H]1C[C@H](N)[C@H](O)[C@H](C)O1`, the result (in assay [1]; in [2]; in assay [3]; with DB [4]; with DB [5]; with DB [6]) was inactive.
For `Cc1cc(C)c(CNC(=O)c2cc(-c3ccc(CN4CCOCC4)cc3)cc3c2cnn3C2CCCC2)c(=O)[nH]1`, the result (in assay [7]; in assay [8]; in [9]; in the assay on DB [10]; with DB [11]; in the assay with DB [12]) was inactive.
The term ΔTm denotes the shift of the melting midpoint relative to a reference. Take `COc1ccc(CCN2CCC(Nc3nc4ccccc4n3Cc3ccc(F)cc3)CC2)cc1`: the result (in assay [13]; in assay [14]; in assay [15]; in the assay with DB [16]; with DB [17]; in the assay on DB [18]) was Active. The result in the assay on DB [19], in the assay on SU-DHL-6 [20], with SUD4 [21], with Pfeiffer [22], in the assay on Toledo [23] and in the assay on SU-DHL-6 [24] was Active. Moreover, the result in the assay with SUD4 [25], in the assay on Pfeiffer [26], in the assay on Toledo [39], with SU-DHL-6 [40], in the assay on SUD4 [41] and in the assay with Pfeiffer [42] was Active. The result in the assay with DB [43], with DB [44] and in the assay with Toledo [45] was Active. The result in the assay with DB [27] was inactive. Besides, the ΔTm amounted to 4.08 °C in assay [28]; 4.29 °C in assay [29]; 3.44 °C in assay [30]; 2 °C in assay [31]; 1.64 °C in [32]. For the same molecule, the Tm in [33] is 38.2 °C; in assay [34] it was 38.2 °C; in [35], 38.1 °C; in [36], 38.1 °C; in assay [37], 38.2 °C; in assay [38] it was 38.2 °C.

The values above are taken from ChEMBL document CHEMBL3351265.
